Measurements as given in ChEMBL document CHEMBL3632593, “3-Nitrotriazole-based piperazides as potent antitrypanosomal agents” (Eur J Med Chem, 2015).

Key:
[1] = test system: Trypanosoma brucei rhodesiense; test: Antitrypanosomal activity against bloodstream trypomastigote forms of Trypanosoma brucei rhodesiense STIB 900 assessed as inhibition of growth; assay type: functional, organism-based
How it was run: (§1)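 Parasite growth assay run in 96-well format per an earlier protocol. Dose–response curves were constructed, and the 50% growth-inhibitory concentration was calculated by linear regression from the sigmoidal dose–inhibition curves.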

[2] = Selectivity index, ratio of IC50 for rat L6 cells to IC50 for bloodstream trypomastigote forms of Trypanosoma brucei rhodesiense STIB 900
Trypanosoma cruzi [3] = test: Antichagasic activity against amastigote forms of Trypanosoma cruzi Tulahuen C4 assessed as inhibition of growth; assay type: functional, organism-based; how it was run: as §1
[4] = Selectivity index, ratio of IC50 for rat L6 cells to IC50 for amastigote forms of Trypanosoma cruzi Tulahuen C4
Leishmania donovani = test: Antileishmanial activity against axenic amastigote forms of Leishmania donovani MHOM/ET/67/L82 assessed as inhibition of growth; assay type: functional, organism-based; how it was run: as §1
[5] = Selectivity index, ratio of IC50 for rat L6 cells to IC50 for amastigote forms of Leishmania donovani MHOM/ET/67/L82
L6 = test: Cytotoxicity against rat L6 cells assessed as cell viability; assay type: cell-based
[6] = test system: Trypanosoma brucei brucei; test: Activity of histidine tagged recombinant Trypanosoma brucei brucei type 1 nitroreductase assessed as NADH oxidation at 100 uM by spectrophotometry method
How it was run: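 Purified recombinant his-tagged T. b. brucei type I nitroreductase. Each nitrotriazole substrate at 100 µM with NADH at 100 µM. NADH oxidation followed spectrophotometrically at 340 nm. Specific activity expressed as nmol NADH oxidized per min per mg enzyme.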

Trypanosoma cruzi [7] = test: Activity of histidine tagged recombinant Trypanosoma cruzi type 1 nitroreductase assessed as NADH oxidation at 100 uM by spectrophotometry method
How it was run: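 Purified recombinant T. cruzi type I nitroreductase, prepared and assayed per earlier work. Specific activity expressed as NADH oxidized per min per mg protein.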

[8] = test system: Trypanosoma brucei brucei; test: Antimicrobial activity against bloodstream forms of Trypanosoma brucei brucei assessed as reduction in cell viability after 3 days by alamar blue assay; assay type: functional, organism-based; conditions: 72 h
[9] = test system: Trypanosoma brucei brucei; test: Antimicrobial activity against bloodstream forms of Trypanosoma brucei brucei overexpressing type I nitroreductase assessed as reduction in cell viability after 3 days by alamar blue assay in absence of tetracycline; assay type: functional, organism-based; conditions: 72 h
[10] = test system: Trypanosoma brucei brucei; test: Antimicrobial activity against bloodstream forms of Trypanosoma brucei brucei overexpressing type I nitroreductase assessed as reduction in cell viability after 3 days by alamar blue assay in presence of tetracycline; assay type: functional, organism-based; conditions: 72 h
[11] = test system: Trypanosoma brucei brucei; test: Ratio of IC50 for bloodstream forms of Trypanosoma brucei brucei overexpressing type I nitroreductase in absence of tetracycline to IC50 for bloodstream forms of Trypanosoma brucei brucei overexpressing type I nitroreductase in presence of tetracycline; assay type: functional
Mus musculus = test: Toxicity in Balb/c mouse infected with firefly luciferase expressing trypamastigote forms of transgenic Trypanosoma cruzi Y at 15 mg/kg/day, ip dosed for 10 days; assay type: organism-based; conditions: in vivo, 240 h
Trypanosoma cruzi [12] = test: Antichagasic activity against firefly luciferase expressing trypamastigote forms of transgenic Trypanosoma cruzi Y infected in Balb/c mouse assessed as reduction in parasite level at 15 mg/kg/day, ip dosed for 10 days by luciferase reporter gene assay; assay type: functional; conditions: 240 h
How it was run: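 Balb/c mice were infected with luciferase-expressing T. cruzi Y trypomastigotes and imaged at baseline after i.p. D-luciferin 150 mg/kg in PBS. Ratio = post-treatment / pre-treatment luciferase signal per animal; group mean ± SD.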

Cytochrome P450 3A4 = Cytochrome P450 3A4 (Homo sapiens, UniProt P08684); test: Inhibition of CYP3A4 in human Liver microsomes after 5 mins by LC-MS/MS method
Cytochrome P450 2C9 = Cytochrome P450 2C9 (Homo sapiens, UniProt P11712); test: Inhibition of CYP2C9 in human Liver microsomes after 5 mins by LC-MS/MS method
Cytochrome P450 2D6 = Cytochrome P450 2D6 (Homo sapiens, UniProt P10635); test: Inhibition of CYP2D6 in human Liver microsomes after 5 mins by LC-MS/MS method
Cytochrome P450 2C19 = Cytochrome P450 2C19 (Homo sapiens, UniProt P33261); test: Inhibition of CYP2C19 in human Liver microsomes after 35 mins by LC-MS/MS method
Cytochrome P450 2C8 = biological target: T1, Cytochrome P450 2C8 (Homo sapiens, UniProt P10632); test: Inhibition of CYP2C8 in human Liver microsomes after 5 mins by LC-MS/MS method
T1 sequence (P10632 whole entry): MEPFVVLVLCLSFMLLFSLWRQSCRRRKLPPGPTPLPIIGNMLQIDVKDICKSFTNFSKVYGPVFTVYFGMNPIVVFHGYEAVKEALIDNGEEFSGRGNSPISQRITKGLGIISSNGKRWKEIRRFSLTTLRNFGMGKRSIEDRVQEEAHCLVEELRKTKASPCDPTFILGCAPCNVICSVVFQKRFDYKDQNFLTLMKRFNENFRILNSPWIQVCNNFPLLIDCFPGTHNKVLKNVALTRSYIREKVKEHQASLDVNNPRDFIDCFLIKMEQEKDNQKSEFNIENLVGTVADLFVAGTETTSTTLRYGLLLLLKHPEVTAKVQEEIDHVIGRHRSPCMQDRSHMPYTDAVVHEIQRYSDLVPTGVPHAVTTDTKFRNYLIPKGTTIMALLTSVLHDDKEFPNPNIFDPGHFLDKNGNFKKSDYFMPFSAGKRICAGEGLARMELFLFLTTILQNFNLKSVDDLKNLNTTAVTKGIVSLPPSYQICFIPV

[13] = Efflux ratio of permeability from basolateral to apical side over apical to basolateral side in human Caco2 cells after 2 hrs by LC-MS/MS method; conditions: Caco-2
[14] = Half life in human liver S9 microsomes in presence of NADPH by LC-MS/MS method
[15] = Half life in human liver S9 microsomes in absence of NADPH by LC-MS/MS method

Sequence of Cytochrome P450 2D6 (P10635 whole entry): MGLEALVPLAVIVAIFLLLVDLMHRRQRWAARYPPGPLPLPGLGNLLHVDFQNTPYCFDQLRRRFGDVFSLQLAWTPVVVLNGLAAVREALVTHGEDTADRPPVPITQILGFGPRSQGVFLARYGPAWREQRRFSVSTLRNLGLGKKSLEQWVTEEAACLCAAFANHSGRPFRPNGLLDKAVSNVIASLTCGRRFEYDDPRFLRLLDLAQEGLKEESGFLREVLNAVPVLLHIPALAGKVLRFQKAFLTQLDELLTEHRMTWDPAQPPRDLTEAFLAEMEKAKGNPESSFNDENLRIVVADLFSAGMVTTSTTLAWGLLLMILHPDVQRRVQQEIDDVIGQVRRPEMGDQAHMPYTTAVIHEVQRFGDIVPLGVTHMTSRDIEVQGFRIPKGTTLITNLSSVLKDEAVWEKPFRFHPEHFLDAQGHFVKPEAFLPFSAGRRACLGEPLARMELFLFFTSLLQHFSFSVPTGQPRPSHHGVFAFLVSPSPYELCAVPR
Sequence of Cytochrome P450 3A4 (P08684 whole entry): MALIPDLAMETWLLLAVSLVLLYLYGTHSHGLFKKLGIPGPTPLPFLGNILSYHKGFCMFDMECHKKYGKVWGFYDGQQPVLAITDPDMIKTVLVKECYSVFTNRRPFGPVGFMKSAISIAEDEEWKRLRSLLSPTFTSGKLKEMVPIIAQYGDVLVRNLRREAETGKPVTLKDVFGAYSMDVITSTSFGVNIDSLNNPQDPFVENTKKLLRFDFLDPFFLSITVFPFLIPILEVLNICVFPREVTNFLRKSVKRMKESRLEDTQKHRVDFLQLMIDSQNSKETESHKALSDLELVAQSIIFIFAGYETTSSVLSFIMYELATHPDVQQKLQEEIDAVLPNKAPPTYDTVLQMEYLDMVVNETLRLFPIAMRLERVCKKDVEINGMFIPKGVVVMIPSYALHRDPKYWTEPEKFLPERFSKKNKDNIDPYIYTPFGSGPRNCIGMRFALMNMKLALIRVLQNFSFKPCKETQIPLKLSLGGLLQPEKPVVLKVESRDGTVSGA
Sequence of Cytochrome P450 2C19 (P33261 whole entry): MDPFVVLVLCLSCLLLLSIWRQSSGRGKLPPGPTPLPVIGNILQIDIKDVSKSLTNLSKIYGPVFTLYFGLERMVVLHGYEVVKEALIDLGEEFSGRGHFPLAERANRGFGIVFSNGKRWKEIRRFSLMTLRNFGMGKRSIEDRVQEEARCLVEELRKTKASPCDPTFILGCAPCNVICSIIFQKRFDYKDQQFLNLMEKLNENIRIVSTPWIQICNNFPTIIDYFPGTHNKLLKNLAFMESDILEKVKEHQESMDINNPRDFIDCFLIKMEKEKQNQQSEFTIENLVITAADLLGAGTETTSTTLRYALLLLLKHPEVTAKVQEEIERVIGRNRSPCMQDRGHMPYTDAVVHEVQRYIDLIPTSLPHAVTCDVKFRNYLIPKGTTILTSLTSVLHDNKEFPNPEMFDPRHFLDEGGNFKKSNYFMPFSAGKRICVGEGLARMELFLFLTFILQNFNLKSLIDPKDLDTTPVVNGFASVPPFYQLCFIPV
Sequence of Cytochrome P450 2C9 (P11712 whole entry): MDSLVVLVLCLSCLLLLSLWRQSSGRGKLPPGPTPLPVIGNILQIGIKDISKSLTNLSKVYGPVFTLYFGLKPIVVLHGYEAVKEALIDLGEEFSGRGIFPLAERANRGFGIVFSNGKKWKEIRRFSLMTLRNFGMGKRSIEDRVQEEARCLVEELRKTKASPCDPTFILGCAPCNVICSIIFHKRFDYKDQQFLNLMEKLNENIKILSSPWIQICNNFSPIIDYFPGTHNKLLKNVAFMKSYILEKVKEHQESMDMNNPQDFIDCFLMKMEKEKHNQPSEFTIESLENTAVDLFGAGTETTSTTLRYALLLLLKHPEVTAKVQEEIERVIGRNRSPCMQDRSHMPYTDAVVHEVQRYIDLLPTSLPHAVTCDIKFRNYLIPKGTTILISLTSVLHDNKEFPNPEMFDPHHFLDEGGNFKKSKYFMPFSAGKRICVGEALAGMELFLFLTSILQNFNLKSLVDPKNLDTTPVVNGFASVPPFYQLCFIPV

| SMILES | IC50 [1] | IC50 (Trypanosoma cruzi [3]) | selectivity ratio ([2]; L6 cells) | selectivity ratio ([4]; L6 cells) | IC50 (Leishmania donovani) | selectivity ratio ([5]; L6 cells) | IC50 (L6) | Activity [6] | Activity (Trypanosoma cruzi [7]) | IC50 [8] | also measured |
| --- | --- | --- | --- | --- | --- | --- | --- | --- | --- | --- | --- |
| O=C(Cn1cnc([N+](=O)[O-])n1)N1CCN(c2ncccn2)CC1 | 33.4 µM | 10000 nM | 4.5 | 15 | 22.9 µM | 6.52 | 150 µM | 2060 nmol/min/mg | 743 nmol/min/mg | > 30 µM |  |
| O=C(Cn1cnc([N+](=O)[O-])n1)N1CCN(c2ccc(Cl)c(Cl)c2)CC1 | 4.48 µM | 169 nM | 24 | 641 | 1.22 µM | 89 | 108 µM | 2320 nmol/min/mg | 753 nmol/min/mg | 4.73 µM | IC50 [9]: 7.97 µM; IC50 [10]: 650 nM; Ratio IC50 [11]: 12.3; Activity (Mus musculus): Non-toxic; inhibition in vivo at 15 mg/kg/day (Trypanosoma cruzi [12]): 77% |
| O=C(Cn1cnc([N+](=O)[O-])n1)N1CCN(Cc2ccc(Cl)c(Cl)c2)CC1 | 0.231 µM | 298 nM |  |  | 8.13 µM |  | 59.9 µM | 3730 nmol/min/mg | 745 nmol/min/mg | 3.59 µM | selectivity ratio ([2]; l6): 260; selectivity ratio ([4]; l6): 201; selectivity ratio ([5]; l6): 7.36; IC50 [9]: 4.13 µM; IC50 [10]: 580 nM; Ratio IC50 [11]: 7.2; IC50 (Cytochrome P450 3A4): > 20 µM; IC50 (Cytochrome P450 2C9): > 20 µM; IC50 (Cytochrome P450 2D6): > 20 µM; IC50 (Cytochrome P450 2C19): > 20 µM; IC50 (Cytochrome P450 2C8): > 20 µM; efflux ratio at 2 h [13]: 0.91 |
| O=C(Cn1ccnc1[N+](=O)[O-])NCc1ccccc1 [BENZNIDAZOLE] |  |  |  |  |  |  |  | 1540 nmol/min/mg | 680 nmol/min/mg |  | inhibition in vivo at 15 mg/kg/day (Trypanosoma cruzi [12]): 99% |
| O=C(Cn1cnc([N+](=O)[O-])n1)N1CCN(C(=O)C2CC2)CC1 | 85.2 µM | 148000 nM | 1.83 | 1.05 | 30.6 µM | 5.12 | 156 µM |  |  |  |  |
| O=C(Cn1cnc([N+](=O)[O-])n1)N1CCN(c2ccc(C(F)(F)F)cc2)CC1 | 4.22 µM | 596 nM | 48 | 340 | 1.88 µM | 108 | 202 µM | 2190 nmol/min/mg | 707 nmol/min/mg | 17.5 µM | IC50 [9]: 13.6 µM; IC50 [10]: 850 nM; Ratio IC50 [11]: 16 |
| O=C(Cn1cnc([N+](=O)[O-])n1)N1CCN(C(c2ccccc2)c2ccc(Cl)cc2)CC1 (centres undefined) | 3.41 µM | 73 nM | 6.43 | 302 | 1.45 µM | 14.6 | 21.9 µM | 3910 nmol/min/mg | 672 nmol/min/mg | 2.75 µM | IC50 [9]: 3.86 µM; IC50 [10]: 1040 nM; Ratio IC50 [11]: 3.7 |
| O=C(Cn1cnc([N+](=O)[O-])n1)N1CCN(Cc2ccc(C(F)(F)F)cc2)CC1 | 1.39 µM | 862 nM |  |  | 9.7 µM |  | 111 µM | 3800 nmol/min/mg | 701 nmol/min/mg | 26 µM | IC50 [9]: > 30 µM; IC50 [10]: 1780 nM; half-life [14]: > 180 min; half-life [15]: > 180 min |

The next lines start with results.

| IC50 [1] | IC50 (Trypanosoma cruzi [3]) | SMILES | selectivity ratio ([2]; L6 cells) | selectivity ratio ([4]; L6 cells) | IC50 (Leishmania donovani) | selectivity ratio ([5]; L6 cells) | IC50 (L6) | Activity [6] | Activity (Trypanosoma cruzi [7]) | IC50 [8] | also measured |
| --- | --- | --- | --- | --- | --- | --- | --- | --- | --- | --- | --- |
| 26 µM | 1810 nM | O=C(CN1CCN(c2ccc(Cl)c(Cl)c2)CC1)N1CCN(c2ccc(Cl)c(Cl)c2)CC1 | < 1 | 11 | 6.27 µM | 3 | 20.2 µM |  |  |  |  |
| 24.6 µM | 2710 nM | O=C(CN1CCN(c2ccc(C(F)(F)F)cc2)CC1)N1CCN(c2ccc(C(F)(F)F)cc2)CC1 | 1.2 | 12 | 5.03 µM | 6 | 31.7 µM |  |  |  |  |
| 74.3 µM | 1120 nM | O=C(Cn1cnc([N+](=O)[O-])n1)N1CCN(c2ccc(Cl)cc2)CC1 | > 4 | > 254 | 9.39 µM | > 30 | > 285 µM | 2180 nmol/min/mg | 761 nmol/min/mg | > 30 µM |  |
| 12.8 µM | 25700 nM | N#Cc1ccccc1N1CCN(CC(=O)N2CCN(c3ccccc3C#N)CC2)CC1 | 9.9 | 5 | 24.3 µM | 4 | 127 µM |  |  |  |  |
| 19.3 µM | 4640 nM | O=C(Cn1cnc([N+](=O)[O-])n1)N1CCN(c2ccccn2)CC1 | 8.98 | 37.3 | 18.5 µM | 9.35 | 173 µM |  |  |  |  |
| 9.91 µM | 1330 nM | Cc1ccc(N2CCN(C(=O)Cn3cnc([N+](=O)[O-])n3)CC2)cc1 | 15 | 112 | 10.8 µM | 14 | 148 µM | 2190 nmol/min/mg | 787 nmol/min/mg | > 30 µM |  |
| 12.6 µM | 6060 nM | O=C(CN1CCN(c2ccc(Cl)cc2)CC1)N1CCN(c2ccc(Cl)cc2)CC1 | 9 | 19 | 18 µM | 6 | 116 µM |  |  |  |  |
| 16.4 µM | 2420 nM | COc1ccc(N2CCN(C(=O)Cn3cnc([N+](=O)[O-])n3)CC2)cc1 | 8.1 | 54.7 | 18.5 µM | 7.18 | 133 µM |  |  |  |  |
| 11.3 µM | 2850 nM | N#Cc1ccccc1N1CCN(C(=O)Cn2cnc([N+](=O)[O-])n2)CC1 | 19 | 75 | 14.6 µM | 15 | 213 µM |  |  |  |  |
| 157 µM | 142000 nM | O=C(Cn1ccnc1[N+](=O)[O-])N1CCN(c2ncccn2)CC1 | 1.79 | 1.97 | 133 µM | 2.11 | 280 µM |  |  |  |  |
| 26.3 µM | 29800 nM | Cc1ccc(N2CCN(CC(=O)N3CCN(c4ccc(C)cc4)CC3)CC2)cc1 | 8.1 | 7 | 24.2 µM | 9 | 213 µM |  |  |  |  |
